Laboratory results published in ChEMBL document CHEMBL1124399, “Synthesis and structure-activity studies of some disubstituted phenylisoxazoles against human picornavirus” (J Med Chem, 1989).
Values after ≈ are worked out from the molar mass of the structure shown. Values joined by “and” are separate entries in the source; they are usually repeats but may differ in a detail not shown here. Equal values may be shown once.

Tests used:
[1] = test system: Enterovirus; experiment: (§1) In vitro anti-rhinovirus activity was measured as maximum testable levels - highest concentration of compound which causes no apparent effect on the cell monolayers; format: functional
[2] = test system: Enterovirus; experiment: In vitro anti-rhinovirus activity was measured as mean MIC for five serotypes, HRV-1A, -2, -22, -41, and -50; format: functional
Summary of the method: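 Mean of plaque-reduction-assay MICs across five rhinovirus serotypes (HRV-1A, -2, -22, -41, -50), chosen to represent a range of sensitivity to this compound class.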

[3] = test system: Enterovirus; experiment: Minimum inhibitory concentration against rhinovirus serotype 14; format: functional
Summary of the method: (§2)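 Rhinovirus minimum inhibitory concentration (MIC) determined in a plaque reduction assay in cell culture, testing each serotype separately.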

[4] = test system: Enterovirus; experiment: Minimum inhibitory concentration against rhinovirus serotype 15; format: functional; summary of the method: as §2
[5] = test system: Enterovirus; experiment: Minimum inhibitory concentration against rhinovirus serotype 1A; format: functional; summary of the method: as §2
[6] = test system: Enterovirus; experiment: Minimum inhibitory concentration against rhinovirus serotype 1B.; format: functional; summary of the method: as §2
[7] = test system: Enterovirus; experiment: Minimum inhibitory concentration against rhinovirus serotype 21.; format: functional; summary of the method: as §2
[8] = test system: Enterovirus; experiment: Minimum inhibitory concentration against rhinovirus serotype 41; format: functional; summary of the method: as §2
[9] = test system: Enterovirus; experiment: Minimum inhibitory concentration against rhinovirus serotype 50; format: functional; summary of the method: as §2
[10] = test system: Enterovirus; experiment: Minimum inhibitory concentration against rhinovirus serotype 6.; format: functional; summary of the method: as §2
[11] = test system: Enterovirus; experiment: Concentration required to inhibit 80 percent rhinovirus cell culture; format: functional
Summary of the method: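 MIC80 is the concentration that inhibits 80% of the rhinovirus serotypes tested. It is derived from per-serotype MICs measured by plaque reduction assay.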

[12] = test system: Enterovirus; experiment: Minimum inhibitory concentration against rhinovirus serotype 30; format: functional; summary of the method: as §2
[13] = test system: Enterovirus; experiment: Minimum inhibitory concentration against rhinovirus serotype 67; format: functional; details: Enterovirus; read-out: MIC; summary of the method: as §2
[14] = test system: Enterovirus; experiment: Minimum inhibitory concentration against rhinovirus serotype 86; format: functional; summary of the method: as §2
[15] = test system: Enterovirus; experiment: Minimum inhibitory concentration against rhinovirus serotype 89; format: functional; summary of the method: as §2
[16] = test system: Enterovirus; experiment: as §1; format: functional; details: Enterovirus; read-out: MIC
[17] = test system: Coxsackievirus; experiment: In vitro activity against coxsackie A- 11; format: functional
[18] = test system: Coxsackievirus; experiment: In vitro activity against coxsackie A- 21; format: functional
[19] = test system: Coxsackievirus; experiment: In vitro activity against coxsackie A-2; format: functional
[20] = test system: Coxsackievirus; experiment: In vitro activity against coxsackie B-2; format: functional
[21] = test system: Echovirus; experiment: In vitr oactivity against echovirus-3; format: functional
[22] = test system: Echovirus; experiment: In vitro activity against echovirus-3; format: functional
[23] = test system: Echovirus; experiment: In vitro activity against echovirus-4; format: functional
[24] = test system: Echovirus; experiment: In vitro activity against echovirus-9 (Barty); format: functional
[25] = test system: Enterovirus C; experiment: In vitro activity against coxsackie A- 4; format: functional
[26] = test system: Enterovirus C; experiment: In vitro activity against polioviurs-1 (Mahoney); format: functional
[27] = test system: Enterovirus C; experiment: In vitro activity against polioviurs-2 (Lansing); format: functional
[28] = test system: Enterovirus; experiment: Estimation by using phi 21 in combination with log P of compound 13 determined via RPHPLC-retention time procedure; format: functional
Summary of the method: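 Values estimated by adding substituent π constants to the measured log P of a reference analogue. That reference log P came from reversed-phase HPLC retention times, with mobile phase at pH 7.4 and n = 3.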

[29] = test system: Coxsackievirus; experiment: In vitro activity against coxsackie A- 9; format: functional
[30] = test system: Echovirus; experiment: In vitro activity against echovirus-30
[31] = test system: Echovirus; experiment: In vitro activity against echovirus-12
[32] = test system: Coxsackievirus; experiment: In vitro activity against coxsackie A- 21
[33] = test system: Echovirus; experiment: In vitro activity of the compound against echovirus-12

SMILES: Cc1cc(CCCCCOc2c(C)cc(C3=NCCO3)cc2Cl)on1
- MIC [1]: 0.7 µM (≈ 0.254 µg/mL)
- MIC [2]: 0.92 µM (≈ 0.334 µg/mL)
- MIC [3]: 0.6 µM (≈ 0.218 µg/mL)
- MIC ([4]; Enterovirus, read-out: MIC): 0.6 µM (≈ 0.218 µg/mL)
- MIC [5]: 0.04 µM (≈ 0.0145 µg/mL)
- MIC [6]: 0.6 µM (≈ 0.218 µg/mL)
- MIC ([6]; Enterovirus, read-out: MIC): 0.4 µM (≈ 0.145 µg/mL)
- MIC ([7]; Enterovirus, read-out: MIC): 0.2 µM (≈ 0.0726 µg/mL)
- MIC [8]: 1.9 µM (≈ 0.689 µg/mL)
- MIC [9]: 0.7 µM (≈ 0.254 µg/mL)
- MIC ([10]; Enterovirus, read-out: MIC): 0.06 µM (≈ 0.0218 µg/mL)
- MIC80 [11]: 0.9 µM (≈ 0.327 µg/mL)

SMILES: Cc1cc(CCCCCOc2c(Cl)cc(C3=NCCO3)cc2[N+](=O)[O-])on1
- MIC [1]: 1.4 µM (≈ 0.551 µg/mL)
- MIC [2]: 1.35 µM (≈ 0.532 µg/mL)
- MIC ([4]; Enterovirus, read-out: MIC): 0.2 µM (≈ 0.0788 µg/mL)
- MIC [5]: 0.07 µM (≈ 0.0276 µg/mL)
- MIC ([12]; Enterovirus, read-out: MIC): 0.05 µM (≈ 0.0197 µg/mL)
- MIC [8]: 3 µM (≈ 1.18 µg/mL)
- MIC [9]: 0.2 µM (≈ 0.0788 µg/mL)
- MIC [13]: 0.3 µM (≈ 0.118 µg/mL)
- MIC [14]: 0.4 µM (≈ 0.158 µg/mL)
- MIC [15]: 0.02 µM (≈ 0.00788 µg/mL)
- MIC80 [11]: 0.5 µM (≈ 0.197 µg/mL)

SMILES: Cc1cc(CCCCCOc2c(C)cc(C3=NCCO3)cc2C)on1
- MIC [1]: 0.8 µM (≈ 0.274 µg/mL)
- MIC [2]: 0.78 µM (≈ 0.267 µg/mL)
- MIC ([4]; Enterovirus, read-out: MIC): 0.4 µM (≈ 0.137 µg/mL)
- MIC [5]: 0.02 µM (≈ 0.00685 µg/mL)
- MIC [7]: 0.5 µM (≈ 0.171 µg/mL)
- MIC ([7]; Enterovirus, read-out: MIC): 0.7 µM (≈ 0.24 µg/mL)
- MIC ([12]; Enterovirus, read-out: MIC): 0.2 µM (≈ 0.0685 µg/mL)
- MIC [8]: 1.6 µM (≈ 0.548 µg/mL)
- MIC [9]: 0.2 µM (≈ 0.0685 µg/mL)
- MIC [10]: 1.2 µM (≈ 0.411 µg/mL)
- MIC ([10]; Enterovirus, read-out: MIC): 2.4 µM (≈ 0.822 µg/mL)
- MIC [14]: 0.05 µM (≈ 0.0171 µg/mL)
- MIC80 [11]: 1.3 µM (≈ 0.445 µg/mL)

SMILES: CCc1cc(C2=NCCO2)cc(C)c1OCCCCCc1cc(C)no1
- MIC [2]: 5.18 µM (≈ 1.85 µg/mL)
- MIC [16]: 35 µM (≈ 12.5 µg/mL)

SMILES: Cc1cc(CCCCCOc2c(Cl)cc(C3=NCCO3)cc2Cl)on1 [WIN-54954]
- MIC [17]: 4.8 µM (≈ 1.84 µg/mL)
- MIC [18]: 0.21 µM (≈ 0.0805 µg/mL)
- MIC [19]: 8.6 µM (≈ 3.3 µg/mL)
- MIC [20]: 0.13 µM (≈ 0.0498 µg/mL)
- MIC [21]: 1.4 µM (≈ 0.537 µg/mL)
- MIC [22]: 0.18 µM (≈ 0.069 µg/mL)
- MIC [23]: 0.39 µM (≈ 0.149 µg/mL)
- MIC [24]: 2.6 µM (≈ 0.997 µg/mL)
- MIC [25]: 1.4 µM (≈ 0.537 µg/mL)
- MIC [26]: 0.65 µM (≈ 0.249 µg/mL)
- MIC [27]: 0.55 µM (≈ 0.211 µg/mL)
- MIC [28]: 0.7 µM
- MIC [2]: 0.7 µM (≈ 0.268 µg/mL)
- MIC ([4]; Enterovirus, read-out: MIC): 0.3 µM (≈ 0.115 µg/mL)
- MIC [5]: 0.02 µM (≈ 0.00767 µg/mL)
- MIC ([6]; Enterovirus, read-out: MIC): 0.2 µM (≈ 0.0767 µg/mL)
- MIC ([7]; Enterovirus, read-out: MIC): 0.3 µM (≈ 0.115 µg/mL)
- MIC ([12]; Enterovirus, read-out: MIC): 0.09 µM (≈ 0.0345 µg/mL)
- MIC [8]: 0.9 µM (≈ 0.345 µg/mL)
- MIC [9]: 2.6 µM (≈ 0.997 µg/mL)
- MIC [13]: 0.02 µM (≈ 0.00767 µg/mL)
- MIC [14]: 0.02 µM (≈ 0.00767 µg/mL)
- MIC80 [11]: 0.3 µM (≈ 0.115 µg/mL)
- MIC [29]: 13.2 µM (≈ 5.06 µg/mL)
- MIC [30]: 0.08 µM (≈ 0.0307 µg/mL)
- MIC [31]: 16.2 µM (≈ 6.21 µg/mL)
- MIC [32]: 0.008 µM (≈ 0.00307 µg/mL)
- MIC [33]: 0.03 µM (≈ 0.0115 µg/mL)

SMILES: Cc1cc(CCCCCOc2c(Cl)cc(C3=NCCO3)cc2C(F)(F)F)on1
- MIC [1]: 0.5 µM (≈ 0.208 µg/mL)
- MIC [2]: 0.54 µM (≈ 0.225 µg/mL)
- MIC ([4]; Enterovirus, read-out: MIC): 0.4 µM (≈ 0.167 µg/mL)
- MIC [5]: 0.2 µM (≈ 0.0834 µg/mL)
- MIC ([12]; Enterovirus, read-out: MIC): 0.2 µM (≈ 0.0834 µg/mL)
- MIC [8]: 0.8 µM (≈ 0.333 µg/mL)
- MIC [9]: 0.2 µM (≈ 0.0834 µg/mL)
- MIC [13]: 1 µM (≈ 0.417 µg/mL)
- MIC [14]: 1.3 µM (≈ 0.542 µg/mL)
- MIC [15]: 0.05 µM (≈ 0.0208 µg/mL)
- MIC80 [11]: 1.3 µM (≈ 0.542 µg/mL)

SMILES: Cc1cc(CCCCCOc2c(Br)cc(C3=NCCO3)cc2Br)on1
- MIC [1]: 0.6 µM (≈ 0.283 µg/mL)
- MIC [2]: 0.63 µM (≈ 0.297 µg/mL)
- MIC [4]: 0.04 µM and 0.1 µM
- MIC [5]: 0.1 µM (≈ 0.0472 µg/mL)
- MIC ([7]; Enterovirus, read-out: MIC): 0.3 µM (≈ 0.142 µg/mL)
- MIC [12]: 0.2 µM (≈ 0.0944 µg/mL)
- MIC ([12]; Enterovirus, read-out: MIC): 0.4 µM (≈ 0.189 µg/mL)
- MIC [8]: 2.1 µM (≈ 0.992 µg/mL)
- MIC80 [11]: 1.3 µM (≈ 0.614 µg/mL)
